High-throughput results from PubChem.
In the library only some 2.3% were active in any assay of this set; here they are far more common.
PRMT1 inh: PRMT1 methyltransferase inhibitors, primary screen, biochemical, fluorescence polarization; Protein arginine N-methyltransferase 1 (Homo sapiens), Q99873; recombinant PRMT1, activity-based probe fluorescence polarization; inhibition, % at 2.79 µM; 1.3% of 370,000 active; AID 652257, 2013;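 active = inhibition above about 21% made by adding two undisclosed values, limit read from the data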
PME-1 primary: PME-1 inhibitors via competitive probe labeling, primary screen, biochemical, fluorescence polarization, FP-Rh probe, HTS | Protein phosphatase methylesterase 1 (Homo sapiens), Q9Y570 | recombinant PME-1 | inhibition, % at 5.9 µM | 0.53% of 320,000 active | AID 2130, 2009;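 active = inhibition above the campaign mean of all compounds plus 3 SD, cut at about 26% in these data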;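 also: competitive labeling of PME-1 active site by serine hydrolase directed probe; 0% = PME-1 with DMSO and 100% = wells lacking PME-1 enzyme; inhibitors block probe labeling so polarization falls and inhibition rises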
Fam108B counter: mouse Fam108B serine hydrolase inhibitors, primary screen, counter-screen for RBBP9 inhibitor project, biochemical, fluorescence polarization | recombinant Fam108B, FP-Rh probe fluorescence polarization | 0.33% of 300,000 active | AID 1947, 2009 | inhibition, % at 9.51 µM;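 active = inhibition above the screen mean inhibition plus 3 SD, computed separately per campaign, cut at about 18% in these data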;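 also: inhibitors lower polarization as less probe binds the enzyme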
PAD4 FP inh: human PAD4 inhibitors, primary screen, biochemical, fluorescence polarization, 1536-well format; inhibition, % at 6.36 µM; recombinant PAD4, RCA probe fluorescence polarization; AID 485272, 2010; 0.41% of 330,000 active;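 active = percent inhibition above a cutoff equal to the mean of all tested compounds plus 3 SD, cut at about 15% in these data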;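 also: 0% = PAD4 with RCA probe and DMSO and 100% = probe without PAD4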
GSTO1 counter: inhibitors of recombinant GSTO1, primary screen, counter-screen for RBBP9 inhibitor project, biochemical, fluorescence polarization; Glutathione S-transferase omega-1 (Homo sapiens), P78417; activity-based probe fluorescence polarization; inhibition, % at 5.96 µM; 1.1% of 300,000 active; AID 1974, 2009;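 active = inhibition above the campaign mean inhibition plus 3 SD, cut at about 35% in these data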;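 also: 0% = GSTO1-1 with DMSO and 100% = wells lacking GSTO1-1 enzyme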
Target sequence (P78417 whole entry, looked up): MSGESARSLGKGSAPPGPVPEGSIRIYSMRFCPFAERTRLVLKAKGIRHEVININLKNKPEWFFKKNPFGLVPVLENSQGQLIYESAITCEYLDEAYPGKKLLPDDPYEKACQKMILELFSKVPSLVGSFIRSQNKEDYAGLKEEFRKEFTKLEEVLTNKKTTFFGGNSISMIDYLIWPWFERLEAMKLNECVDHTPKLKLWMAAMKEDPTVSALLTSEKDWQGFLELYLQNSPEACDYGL
RBBP9 inhibitor: human RBBP9 inhibitors, primary screen, biochemical, fluorescence polarization, FP-Rh probe, HTS; inhibition, % at 7.94 µM; 0.2% of 220,000 active; AID 1515, 2009; recombinant RBBP9;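 active = inhibition above the campaign mean of all tested compounds plus 3 SD, cut at about 14% in these data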;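 also: plate controls were DMSO wells with RBBP9 for no effect and wells lacking RBBP9 protein for full effect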
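Test system – recombinant human RBBP9 · Input – RBBP9 2.5 µM in dispensing solution, pre-mixing · Medium – Tris buffer pH 8.0, NaCl, Pluronic · Schedule – preincubation 30 min plus labeling 45 min at 25 °C · Measured by – fluorescence polarization · Measure – % inhibition · Controls – DMSO and no-protein wells · Replicates – one well per compound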
PRMT1 inh conf: PRMT1 methyltransferase inhibitors, confirmation, biochemical, fluorescence polarization, triplicate | shares compounds with PRMT1 inh | recombinant His-PRMT1, activity-based probe fluorescence polarization | inhibition, % at 2.79 µM | 42% of 3,300 active | AID 687036, 2013;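 active = mean inhibition across replicates above the hit cutoff derived for the earlier primary screen, cut at about 22% in these data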
* hit, by the source's call; / = no result given.

SMILES | PRMT1 inh | PME-1 primary | Fam108B counter | PAD4 FP inh | GSTO1 counter | RBBP9 inhibitor | PRMT1 inh conf
COc1cc(N)c(C(=O)c2nccc3cc(OC)c(OC)cc23)cc1OC | -4 | 3 | 0 | 0 | 4 | / | /
Cn1c(CS/C(N)=N/N=C/c2ccccc2)c(Br)c(=O)n1-c1ccccc1 | 42* | 5 | 3 | 11 | 3 | -6 | 56*
NC(=O)c1sc2nc3c(c(-c4ccco4)c2c1N)CCC3 | 47* | 12 | 11 | 1 | 10 | -4 | 4
CCCCn1nnnc1C(c1cc2ccccc2o1)N(C)Cc1ccc(Cl)cc1 (stereo not drawn) | -2 | / | / | / | / | / | /
O=c1[nH]c2ccc(Br)cc2c(-c2ccccc2)c1N1CCOCC1 | 3 | 3 | 3 | 6 | 4 | 0 | /
NS(=O)(=O)c1ccc(NC2=CC(c3ccc([N+](=O)[O-])cc3)N(c3ccc(S(N)(=O)=O)cc3)C2=O)cc1 (stereo not drawn) | 27* | -64 | -54 | -7 | 9 | -31 | 3
C=CCOC(=O)C1=C[C@@H](c2ccc(C(F)(F)F)cc2)C[C@@H](OCCCCO)O1 | 1 | -1 | -4 | -1 | 1 | / | /
Cc1ccc(S(=O)(=O)/N=C2\C=C(NS(=O)(=O)c3ccccc3)C(=O)c3ccccc32)c(C)c1 | 1 | / | / | / | / | / | /
C/C(=N\NC(=O)c1cc2ccccc2cc1O)c1ccccn1 | 3 | 19 | 4 | -10 | -4 | / | /
Cc1ccc(NC(=O)Cn2c(=O)cnc3ccccc32)cc1S(=O)(=O)N(C)C | 1 | -4 | 6 | -5 | -3 | 5 | /
NNC(=O)CN1C(CN2CCOCC2)=Nc2ccc(Br)cc2C1c1ccccc1 (stereo not drawn) | 1 | -1 | 0 | 8 | 8 | -1 | /
N#Cc1cc2c([nH]c1=S)CCCCCC2 | 26* | -2 | -3 | -3 | 4 | -3 | 12
C/C(N)=C(/C#N)C(=O)CSc1nc2ccc(C)cc2[nH]1 | 26* | 0 | 7 | 0 | 0 | -7 | 4
O=C(CN1C(=O)C2C3C=CC(C3)C2C1=O)OCC(=O)c1ccc(Cl)cc1 (stereo not drawn) | -4 | / | / | / | / | / | /
CC(C)NC(=S)NNc1nc2ccccc2s1 | 60* | -1 | -2 | 8 | 4 | 1 | 57*
Cc1noc(C)c1S(=O)(=O)N1CCC(C(=O)Nc2ccc(Br)cc2)CC1 | -4 | 2 | -1 | 0 | 2 | / | /
